The subject of assay [1] is Radical scavenging activity. Nature of the assay: Antioxidant activity assessed as DPPH radical scavenging activity at 200 uM. The class given is functional. The procedure, abridged: (§1)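 DPPH radical bleaching, tested at 10, 50, 100 and 200 µM (printed as mM) following a published method, with resveratrol as reference.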
(The DPPH test is a chemical assay of radical scavenging.)

Assay [2] has as its system BV-2. Nature of the assay: Antiinflammatory activity against mouse BV2 microglia cells assessed as inhibition of LPS-induced NO production at 10 to 50 uM after 24 hrs. It is filed as functional, cell-based. The procedure, abridged: (§2)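 BV-2 murine microglia kept in DMEM with 10% FBS and penicillin/streptomycin (37 °C, 5% CO2). Cells were plated at 1 × 10⁵ cells/mL and stimulated with LPS 100 ng/mL, alone or with compound at 1, 10 or 50 µM, for 24 h at 37 °C. Nitrite in the medium was read by Griess reagent at 540 nm. Mean ± SD of three observations.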

For assay [3], the system named is Radical scavenging activity. The experiment in a line: Antioxidant activity assessed as DPPH radical scavenging activity. It is filed as functional. The procedure, abridged:
as §1

For assay [4], the system named is Radical scavenging activity. The experiment in a line: Antioxidant activity assessed as DPPH radical scavenging activity at 10 uM. It is filed as functional. The procedure, abridged: as §1
In assay [5] the test system is Radical scavenging activity. Nature of the assay: Antioxidant activity assessed as DPPH radical scavenging activity at 100 uM. The class given is functional. The procedure, abridged:
as §1

In assay [6] the test system is Radical scavenging activity. Nature of the assay: Antioxidant activity assessed as DPPH radical scavenging activity at 50 uM. The class given is functional. The procedure, abridged:
as §1

Assay [7] can be described thus: Neuroprotective activity in ICR mouse cortical neuron cells assessed as prevention of excitotoxic neuronal death after 24 hrs by LDH assay. The class given is functional. The note with it: Cortical neurone, read-out: ED50 (the source's name). The procedure, abridged: (§3)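 Primary cortical cultures from ICR mouse embryos at gestational day 15, plated on poly-D-lysine/laminin at 4.8 × 10⁵ cells/well in MEM with 5% FCS and mouse serum. Compound at 1–50 µM was co-applied with glutamate 50 µM for 24 h at 37 °C. LDH released into the medium was followed by NADH consumption with pyruvate, read at 340 nm. Mean ± SD of three observations.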

The test system of assay [8] is Cortical neurone. Nature of the assay: Neuroprotective activity in ICR mouse cortical neuron cells assessed as prevention of glutamate-induced neurotoxicity at 10 to 50 uM after 24 hrs by LDH assay. The class given is functional. The procedure, abridged:
as §3

Assay [9] deals with BV-2. The experiment in a line: Antiinflammatory activity against mouse BV2 microglia cells assessed as inhibition of LPS-induced NO production after 24 hrs. The class given is functional. The settings on record: BV-2, 24 h, read-out: ED50 (the source's name). The procedure, abridged:
as §2

Assay [10] deals with BV-2. Nature of the assay: Antiinflammatory activity against mouse BV2 microglia cells assessed as inhibition of LPS-induced NO production at 1 uM after 24 hrs. The class given is functional, cell-based. The procedure, abridged:
as §2

In assay [11] the test system is Cortical neurone. The experiment in a line: Neuroprotective activity in ICR mouse cortical neuron cells assessed as prevention of glutamate-induced neurotoxicity at 1 uM after 24 hrs by LDH assay. It is filed as functional. The procedure, abridged: as §3

Each structure is given as a SMILES string. Activity calls are given as the source filed them. The calls are words filed in the database; no cut-off is given here.

Consider `O=C(NCc1ccco1)c1ccc(/C=C/c2ccc(O)c(O)c2)cc1`, for which the Activity came out at 79.2% in [1], 21.9% in assay [4], 48% in assay [5] and 35.1% in assay [6]. For the same compound, the result with BV-2 [2] and in the assay on Cortical neurone [8] was Active. The IC50 (usually the midpoint of a concentration-inhibition curve) in assay [3] amounted to 69 µM. Moreover, the EC50 in [7] amounted to 58.3 µM; in the assay with BV-2 [9], 0.82 µM.

As to `CCOC(=O)c1cccc(NC(=O)c2ccc(/C=C/c3ccc(O)c(O)c3)cc2)c1`, the Activity in [1] was 62.8%; in assay [4], 21.3%; in [5], 44.1%; in [6], 29.3%. In addition, in [3], the IC50 was found to be 127 µM.

`O=C(Nc1ccccc1)c1ccc(/C=C/c2ccc(O)c(O)c2)cc1`: the Activity in [1] turned out to be 59.8%; in assay [4] it was 10.2%; in assay [5], 27.1%; in assay [6] it was 17.6%. Further, the IC50 in [3] was over 200 µM.

On to `OC/C=C/c1ccc(/C=C/c2ccc(O)c(O)c2)cc1`, for which the Activity in assay [1] turned out to be 17.3%; in assay [4] it was 6.82%; in [5], 11.5%; in assay [6], 8.64%. Besides, in assay [3], the IC50 was over 200 µM.

In the case of `COC(=O)c1ccc(/C=C/c2ccc(O)c(O)c2)cc1`, the Activity in assay [1] came to 29.3%; in assay [4], 2.31%; in assay [5], 16.5%; in assay [6], 8.95%. In addition, the 50% inhibitory concentration (IC50) in assay [3] was over 200 µM.

As for `O=C(c1ccc(/C=C/c2ccc(O)c(O)c2)cc1)N1CCC(Cc2ccccc2)CC1`, the Activity was found to be 25.8% in assay [1], 4.75% in assay [4], 17.4% in assay [5] and 10.1% in [6]. Besides, in assay [3], the IC50 is over 200 µM. Also, the outcome with Cortical neurone [8] and in the assay with BV-2 [10] was Active. For the same compound, the EC50 in the assay on BV-2 [9] is 1.12 µM.

For the compound `O=C(NC1CCCCC1)c1ccc(/C=C/c2ccc(O)c(O)c2)cc1`, the Activity in [1] came out at 68.7%; in [4] it was 17.2%; in [5], 40.2%; in [6], 22.5%. The half-maximal inhibitory concentration (IC50) in [3] stood at 128 µM.

For `O=C(NCC1CCCO1)c1ccc(/C=C/c2ccc(O)c(O)c2)cc1` (configuration not stated), the Activity in assay [1] is 31.7%; in assay [4], 16.7%; in [5], 26.5%; in assay [6], 18%. Besides, the IC50 in assay [3] is over 200 µM.

Regarding `CC1CCN(C(=O)c2ccc(/C=C/c3ccc(O)c(O)c3)cc2)CC1`, the Activity was 48.6% in assay [1], 15.1% in [4], 31.5% in [5] and 21.3% in assay [6]. Besides, the IC50 in assay [3] was over 200 µM.

As to `C=CCNC(=O)c1ccc(/C=C/c2ccc(O)c(O)c2)cc1`, the Activity in assay [1] is 74.1%; in assay [4], 15%; in assay [5], 41.7%; in [6] it was 29%. The result in the assay on BV-2 [2] and with Cortical neurone [8] was Active. In assay [3], the IC50 came out at 98.1 µM. For the same compound, the EC50 is 29.6 µM in [7] and 1.95 µM in the assay on BV-2 [9].

On to `O=C(c1ccc(/C=C/c2ccc(O)c(O)c2)cc1)N1CCOCC1`, for which the Activity in [1] came to 29.4%; in assay [4] it was 5.7%; in assay [5], 19.1%; in assay [6] it was 10.2%. Further, in assay [3], the IC50 is over 200 µM.

As for `C=CCN1CCN(C(=O)c2ccc(/C=C/c3ccc(O)c(O)c3)cc2)CC1`, the Activity in [1] is 62.4%; in assay [4] it was 24.8%; in assay [5], 40%; in assay [6], 31.2%. For the same compound, the IC50 in assay [3] was determined as 141 µM.

On to `O=C/C=C/c1ccc(/C=C/c2ccc(O)c(O)c2)cc1`, for which the Activity in assay [1] was 54.4%; in assay [4], 13.2%; in assay [5], 28.8%; in assay [6], 21.2%. Moreover, the outcome in the assay on Cortical neurone [11], with Cortical neurone [8] and with BV-2 [10] was Active. For the same compound, the IC50 in assay [3] is over 200 µM. For the same compound, the EC50 was 42.3 µM in assay [7] and 1.51 µM with BV-2 [9].

For `Oc1ccc(/C=C/c2cc(O)cc(O)c2)cc1` [RESVERATROL], the Activity in assay [1] amounted to 33.8%; in assay [4], 9.45%; in assay [5], 28.4%; in [6], 8.44%. In assay [3], the IC50 is over 200 µM.

For the compound `O=C(NCc1ccccc1F)c1ccc(/C=C/c2ccc(O)c(O)c2)cc1`, the Activity in assay [1] came to 88%; in assay [4], 29.8%; in assay [5] it was 52.3%; in assay [6] it was 42.2%. In addition, the IC50 in assay [3] was found to be 43.6 µM.

On to `O=C(NCCCN1CCCC1=O)c1ccc(/C=C/c2ccc(O)c(O)c2)cc1`, for which the Activity was found to be 44% in assay [1], 12.9% in [4], 28.4% in assay [5] and 22.2% in [6]. Further, in [3], the IC50 is over 200 µM.

For the compound `O=C(c1ccccc1)N1CCN(C(=O)c2ccc(/C=C/c3ccc(O)c(O)c3)cc2)CC1`, the Activity was determined as 59.1% in assay [1], 17.2% in assay [4], 36.7% in [5] and 24.6% in [6]. Also, in [3], the IC50 is 185 µM.

As to `COC(=O)/C=C/c1ccc(/C=C/c2ccc(O)c(O)c2)cc1`, the Activity in assay [1] was determined as 5.29%; in assay [4] it was 5.91%; in [5] it was 5.73%; in [6], 5.31%. Moreover, the IC50 in assay [3] is over 200 µM.

As for `CCCCCCCCCCNC(=O)c1ccc(/C=C/c2ccc(O)c(O)c2)cc1`, the Activity amounted to 79.1% in assay [1], 18.5% in assay [4], 75.2% in [5] and 42% in assay [6]. The IC50 in [3] was 47.9 µM.

For `O=C(CNC(=O)c1ccccc1)OCc1ccc(/C=C/c2ccc(O)c(O)c2)cc1`, the Activity in assay [1] came to 46.9%; in [4] it was 21.2%; in assay [5], 33.2%; in assay [6] it was 28.1%. The result in the assay with Cortical neurone [11] was Active. In addition, the IC50 in assay [3] was over 200 µM.
